BaF3 parental: parental Ba/F3 cell viability inhibition, counter-screen for JAK2V617F inhibitor project, murine pro-B, CellTiter-Glo luminescence; CellTiter-Glo ATP luminescence; inhibition, % at 5.6 µM; hit rate 1.1% among 220,000;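 active means inhibition above a per-campaign cutoff, the mean inhibition of all tested compounds plus 3 SD, cut at about 27% in these data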
APP transl inh: inhibitors of APP translation via 5'UTR reporter, primary screen, APP 5'UTR luciferase, SH-SY5Y cells; SH-SY5Y APP 5'UTR-luciferase reporter, luminescence; inhibition, % at 2 µM; hit rate 0.82% among 190,000; AID 1285, 2008;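 active means inhibition above a set limit, derived from the sample mean plus 3 SD, cut at about 45% in these data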
Lmaj promast: Leishmania major promastigote growth inhibition, primary screen | Leishmania major promastigotes, resazurin fluorescence viability | inhibition, % at 10 µM | hit rate 9% among 200,000; in the data active means inhibition above about 50%;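 further: promastigotes grown with compound for 44 hours at 28 °C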
MT stabilize HCS: microtubule stabilizers in HeLa cells, primary screen, imaging, high-content imaging; HeLa tubulin immunostaining HCS, 24 h; share of cells brighter than vehicle mean+2SD; % tubulin-high responders, % at 10 µM; hit rate 0.83% among 200,000;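 active means plate Z-score above 3 for both tubulin-high and condensed-nucleus cell shares, with cell loss under 80%, at 10 µM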;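 further: anti alpha tubulin signal scored within the nucleus-defined area of each cell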
Ba/F3 V617F tox: reduced viability of JAK2V617F-dependent Ba/F3 cells, primary screen, JAK2V617F inhibitor project, cell-based, Ba/F3 EpoR-JAK2V617F, luminescence; ATP luminescence; inhibition, % at 5.6 µM; hit rate 1.1% among 220,000;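 active means inhibition above the campaign mean plus 3 SD over all tested compounds, cut at about 24% in these data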;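 further: cytokine-independent growth of Ba/F3 cells driven by EpoR plus mutant JAK2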
bCat nuc transl: modulators of beta-catenin nuclear translocation, primary screen, imaging, HeLa cells, immunofluorescence, high-content. nuclear translocation activity, % at 5 µM. hit rate 0.3% among 190,000;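 active means nuclear translocation activity above 50% at 5 µM, with a well cell count of 50 or more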;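 further: per-cell ratio of nuclear to cytoplasmic median beta-catenin stain intensity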
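Assay system: human HeLa cells, native beta-catenin; doses: 5 µM primary, 0.02–20 µM confirmation; incubation: compound treatment 24 h, 37°C, 5% CO2; technique: fluorescence imaging of beta-catenin antibody stain plus DAPI; measure: % activation, nuclear-to-cytoplasmic median beta-catenin signal ratio per cell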
A number is an active result; . = inactive; / = no result shown. A selection: hits, their analogues and other compounds. The true share with any hit is near 9.6%.

SMILES	BaF3 parental	APP transl inh	Lmaj promast	MT stabilize HCS	Ba/F3 V617F tox	bCat nuc transl
C=CCn1c(SCc2ccc(C#N)cc2)nnc1-c1ccc(C)cc1	.	.	78	.	.	.
COc1cccc(/C=N/Nc2nc3ccccc3n3cnnc23)c1O	.	.	76	.	.	.
CCOc1ccc(N(C(=O)/C=C/C(=O)Nc2cc(C)on2)C(C(=O)NC2CCCC2)c2ccccc2C)cc1 (centres undefined)	.	.	87.0	.	.	.
O=C(OC(C(=O)NCC1CCCO1)c1ccccc1F)c1ccco1 (centres undefined)	.	.	.	.	.	.
CC1CCN(CCOc2ccc(OCc3ccccc3)cc2)CC1	.	.	99.2	.	.	.
Cc1ccc(C2CC(=O)C=C(Nc3ccc(Cl)cc3)C2)cc1 (centres undefined)	.	.	.	.	.	.
Cc1cc(C)n(C(=O)CNC(=O)COc2ccccc2)n1	.	.	.	.	.	/
CCOc1ccc(NCc2nnc(SCC(=O)Nc3cc(C)on3)n2-c2ccccc2OC)cc1	.	.	.	24	.	.
Cc1cc(C(=O)C(=O)N(C)C)c(C)n1-c1ccc([N+](=O)[O-])cc1	.	.	.	.	.	.
CCc1cc2c(SCc3nc4sc(C(C)=O)c(C)c4c(=O)[nH]3)ncnc2s1	.	/	/	/	.	.
C#CCNC(=O)C1CCN(c2ccc(S(=O)(=O)N3CCOCC3)cc2Cl)CC1	.	.	.	.	.	.
O=C(CSc1nc2ccccc2o1)N1c2ccccc2Sc2ccc(C(F)(F)F)cc21	.	.	80	.	.	.
OCCC1CN(Cc2c(F)cccc2Cl)CCN1C1CCCCC1 (centres undefined)	.	.	53	.	.	.
O=C(N/N=C/c1ccccc1)c1n[nH]c2c1CCCC2	.	.	.	.	.	.
Cc1ccc2cc(C#N)c(NCCNC(=S)NCCCN(C)C)nc2c1C	.	.	100	.	.	.
CC(Cl)C(=O)NNC(=O)CNS(=O)(=O)c1ccccc1 (centres undefined)	.	.	.	.	.	.
CCCCOc1ccc(C(=O)N/N=C/c2cn[nH]c2-c2ccc(OC)c(OC)c2)cc1	.	.	.	.	.	.
Cc1cc(OCCCCNC(C)C)cc(C(C)C)c1	.	.	97	.	.	.
Cc1ccc(S(=O)(=O)Nc2nc3ccccc3nc2NCC2CCCO2)c(C)c1 (centres undefined)	.	/	/	/	.	.
CC(/C=N/Nc1nc(C)cc(C)n1)=C\c1ccc(C(C)C)cc1	.	.	.	.	.	.
COC(=O)C(C(=O)Nc1ccccc1C)C1CCCCCC1 (centres undefined)	.	.	.	.	.	.
CCSC1=C(C#N)C(c2cccs2)C(C(=O)OC)=C(C)N1 (centres undefined)	.	.	.	.	.	.
CC(C)COc1ccc(S(=O)(=O)n2cc(F)c(=O)[nH]c2=O)cc1	63	.	.	.	61	.
COc1cc(CNCCc2ccccc2)cc(Br)c1OCC(=O)Nc1ccccc1C	.	.	99.8	.	.	.
c1ccc(CSc2ccc3nnc(-c4cccnc4)n3n2)cc1	.	.	.	.	.	.
SMILES	BaF3 parental	APP transl inh	Lmaj promast	MT stabilize HCS	Ba/F3 V617F tox	bCat nuc transl
COc1ccccc1N=c1oc2cc(O)ccc2cc1C(N)=O	34	.	.	.	32	.
Brc1ccc2c(c1)C(c1cccnc1)=NNC(c1cccs1)=N2	.	.	.	18	.	.
CCN(CC)CCNS(=O)(=O)c1ccc(C(=O)NN)cc1	.	.	.	.	.	.
CCOC(=O)Cn1cc(/C=C/[N+](=O)[O-])c2ccccc21	.	.	.	.	.	.
c1ccc(OCCOCCN2CCOCC2)cc1	.	.	.	.	.	/
Clc1ccc(OCCCCN2CCc3ccccc3C2)cc1	.	.	85.3	.	.	.
Cc1ccc2nc(-c3ccccn3)c(Nc3ccccc3C)n2c1	.	.	100	.	.	.
CCc1ccc2c(c1)C(c1ccc([N+](=O)[O-])cc1)=NNC(c1ccc(C)cc1)=N2	.	.	85	.	.	/
Cc1ccc(S(=O)(=O)N2CCN(C(C)C(=O)Nc3ccccc3-c3ccccc3)CC2)cc1 (centres undefined)	.	.	94	.	.	.
CCC(C(=O)Nc1ccc(OC)c(Cl)c1)c1ccccc1 (centres undefined)	.	.	53	.	.	.
NC(=O)c1ccc(SCC(=O)NC2CCCCC2)c([N+](=O)[O-])c1	.	.	.	.	.	.
O=C(CCCC(=O)N(CC(=O)NC1CCCCC1)Cc1ccc2c(c1)OCO2)Nc1ccccn1	.	.	.	.	.	.
C/C(=N\NC(=O)C1CC1(c1ccccc1)c1ccccc1)c1cccc([N+](=O)[O-])c1 (centres undefined)	.	.	59.7	.	.	.
Cc1nc(SCC(=O)NCCc2ccccc2)c2oc3ccccc3c2n1	.	.	.	.	.	.
COc1cc(/C=C(/C#N)c2ccc(F)cc2)ccc1Oc1ccc([N+](=O)[O-])cn1	.	.	.	.	.	.
CC(C)COc1ccc(C(=O)Nc2ccc(SC(F)F)cc2)cc1	.	.	52	.	.	.
COc1ccc(OC)c(S(=O)(=O)Nc2cc(OC)c(Cl)cc2OC)c1	.	.	62.3	.	.	.
CCSc1nnc(NC(=O)C2Cc3ccccc3CN2S(=O)(=O)CC)s1 (centres undefined)	.	.	.	.	.	.
O=c1c2c(nc3cc(-c4ccc(Cl)cc4)[nH]n13)CCS2	.	.	.	.	.	.
CC1(C)Cc2nc3sc4c(=O)n(CC(N)=O)cnc4c3cc2CO1	.	.	.	.	.	.
Cc1ccc(SCc2cc(=O)[nH]c(Nc3nc(C)c4cccc(C)c4n3)n2)cc1	.	.	.	.	.	/
Cc1ccc(NC2=C/C(=N/S(=O)(=O)c3cccs3)c3ccccc3C2=O)cc1C	.	.	82	.	.	.
COc1cc(CNCc2ccco2)ccc1OCc1ccccc1	.	.	100	.	.	.
NNC(=O)CNc1ccccc1Cl	.	.	.	.	.	.
O=C(/C=C/Sc1ccccc1)c1ccc(Cl)cc1	.	.	92	.	.	.
COc1ccc(/C=N/NC(=O)COc2cccc3cccnc23)cc1OC	.	.	.	.	.	.
O=c1cc(CN2CC(O)Cc3ccc4ccccc4c32)nc2sccn12 (centres undefined)	.	.	.	.	.	.
Cc1ccc(Nc2nc(N)nc(CN3CCN(Cc4ccc5c(c4)OCO5)CC3)n2)cc1Cl	.	.	70	.	.	.

Assay outcomes as filed in PubChem BioAssay.
